Experimental data published in ChEMBL document CHEMBL1144236, “Synthesis of 1-arylpiperazyl-2-phenylcyclopropanes designed as antidopaminergic agents: cyclopropane-based conformationally restricted analogs of haloperidol” (Bioorg Med Chem, 2008).

Tests used:
[1] = Displacement of [3H]YM-09151-2 from human dopamine D4.2 receptor in membrane suspensions by liquid scintillation counter
[2] = Displacement of [3H]prazosin from adrenergic alpha1 receptor in ICR mouse brain homogenate; format: tissue-based
How it was run: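 Brain tissue was homogenized in 19 vol. of 50 mM Tris–HCl pH 7.5 and centrifuged at 40,000g for 15 min, then the pellet was washed once and resuspended in 24 vol. buffer. Homogenate (about 400 protein) was incubated with [3H]prazosin (0.05–1 nM) for 1 h at 20 °C. Binding was ended by rapid filtration, with filter-bound radioactivity counted by liquid scintillation.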

D(2) dopamine receptor = D(2) dopamine receptor (Homo sapiens, UniProt P14416); assay: Displacement of [3H]YM-09151-2 from human dopamine D2S receptor in membrane suspensions by liquid scintillation counter
Sequence of D(2) dopamine receptor (P14416 whole entry): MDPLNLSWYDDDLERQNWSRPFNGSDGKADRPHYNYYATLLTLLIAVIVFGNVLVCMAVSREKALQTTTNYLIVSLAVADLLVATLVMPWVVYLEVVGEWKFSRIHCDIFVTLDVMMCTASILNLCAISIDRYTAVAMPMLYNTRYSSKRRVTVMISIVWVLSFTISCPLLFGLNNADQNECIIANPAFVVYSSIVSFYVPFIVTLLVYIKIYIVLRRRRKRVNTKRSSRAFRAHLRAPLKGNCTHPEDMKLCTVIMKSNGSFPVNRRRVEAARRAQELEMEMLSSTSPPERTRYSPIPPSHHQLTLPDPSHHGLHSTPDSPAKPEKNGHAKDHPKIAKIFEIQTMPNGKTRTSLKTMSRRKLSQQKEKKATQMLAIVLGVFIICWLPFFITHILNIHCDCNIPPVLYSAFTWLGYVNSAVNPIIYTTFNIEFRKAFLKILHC

Homo sapiens = species: Homo sapiens; assay: Selectivity ratio of Ki for human dopamine D2S receptor to Ki for human dopamine D4.2 receptor

SMILES	Ki [1] [nM]	Ki [2] [nM]	Ki (D(2) dopamine receptor) [nM]	Ratio Ki (Homo sapiens)
Cc1ccc(N2CCN(C[C@H]3C[C@H]3c3ccccc3)CC2)c(C)c1	897	521		
Cc1ccc(N2CCN(C[C@H]3C[C@@H]3c3ccccc3)CC2)c(C)c1	130	432		
O=C(CCCN1CCC(O)(c2ccc(Cl)cc2)CC1)c1ccc(F)cc1 [HALOPERIDOL]	9.32			
Cc1ccc(N2CCN(C[C@@H]3C[C@@H]3c3ccccc3)CC2)c(C)c1	2050	537		

Next, values leading:

Ki [1] [nM]	Ki [2] [nM]	Ki (D(2) dopamine receptor) [nM]	Ratio Ki (Homo sapiens)	SMILES
4660	401	> 10000	> 2.1	Cc1ccc(N2CCN([C@H](C)[C@H]3C[C@]3(C)c3ccccc3)CC2)c(C)c1
236	906	> 10000	> 42	Cc1ccc(N2CCN(C[C@H]3C[C@]3(C)c3ccccc3)CC2)c(C)c1
4190	250	> 10000	> 2.4	Cc1ccc(N2CCN([C@@H](C)[C@H]3C[C@]3(C)c3ccccc3)CC2)c(C)c1
